# Test results: PubChem BioAssay AID588682 (Southern Research Specialized Biocontainment Screening …, 2011)
# The source made the active and inactive calls.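 The calls were made as follows: active = inhibition of 30% or more at any tested concentration; inactive = the rest.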
# System: M17 leucyl aminopeptidase (Plasmodium falciparum 3D7)
# Test: PfM17LAP leucine aminopeptidase inhibitors, dose response, counter-screen for PfM1AAP inhibitor project, biochemical, QFRET (AID 588682)
# Conditions: recombinant PfM17LAP, H-Leu-NHMec fluorogenic cleavage; series mostly up to 100 µM
# Outline: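 System: recombinant Plasmodium falciparum M17 leucine aminopeptidase (rPFM17LAP) / Medium: Tris buffer, pH 7.5, with 2 mM CoCl2 / Also added: fluorogenic substrate, 0.1 mM / Doses: compound dose series from 100 to 0.2 µM / Schedule: 90 min, room temperature / Measured by: fluorescence 370/460 nm / Read-out: % enzyme inhibition / Controls: background wells lacking enzyme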
row,Compound,outcome
1,CC(C)(C)c1ccc(-c2ccc(S(=O)(=O)N3CCC(C(=O)NCc4ccc5c(c4)OCO5)CC3)s2)cc1,inactive
2,CC[C@H](C)[C@H](NC(=O)c1ccc([N+](=O)[O-])cc1)C(=O)NCc1ccccc1,inactive
3,CC(=O)Nc1cccc(-c2ccc(S(=O)(=O)N3CCC(C(=O)NCc4ccc5c(c4)OCO5)CC3)s2)c1,inactive
4,CC[C@H](C)[C@H](NS(=O)(=O)c1ccc(Br)s1)C(=O)NCc1ccc(C(F)(F)F)cc1,inactive
5,COc1ccc(-c2ccc(S(=O)(=O)N3CCC(C(=O)NCc4ccc5c(c4)OCO5)CC3)s2)cc1,inactive
6,CC[C@H](C)[C@H](NS(=O)(=O)c1cccs1)C(=O)NCc1ccc(F)cc1,inactive
7,O=C(NCc1ccc2c(c1)OCO2)C1CCN(S(=O)(=O)c2ccc(-c3cccc(F)c3)s2)CC1,inactive
8,O=C(NCc1ccc2c(c1)OCO2)C1CCN(S(=O)(=O)c2ccc(-c3ccccc3)s2)CC1,inactive
9,CN(C)c1ccc(CNC(=O)C2CCN(S(=O)(=O)c3ccc(Br)s3)CC2)cc1,inactive
10,CC[C@H](C)[C@H](NS(=O)(=O)c1ccc(Br)s1)C(=O)O,inactive
11,CC[C@H](C)[C@H](NS(=O)(=O)c1ccc(Br)s1)C(=O)NCc1ccc(F)cc1,inactive
12,O=C(NCc1ccc2c(c1)OCO2)C1CCN(S(=O)(=O)c2ccc(-c3ccc(F)cc3)s2)CC1,inactive
13,CC[C@H](C)[C@H](NC(=O)c1ccc(C(C)(C)C)cc1)C(=O)NCc1ccc(C(F)(F)F)cc1,inactive
14,COc1cccc(-c2ccc(S(=O)(=O)N3CCC(C(=O)NCc4ccc5c(c4)OCO5)CC3)s2)c1,inactive
15,CC[C@H](C)[C@H](NC(=O)c1ccc([N+](=O)[O-])cc1)C(=O)NCc1ccc(F)cc1,inactive
16,O=C(NCc1ccc2c(c1)OCO2)C1CCN(S(=O)(=O)c2ccc(-c3cncc4ccccc34)s2)CC1,inactive
17,CC[C@H](C)[C@H](NC(=O)c1ccc([N+](=O)[O-])cc1)C(=O)NCc1ccc(C(F)(F)F)cc1,inactive
